Laboratory results reported in ChEMBL document CHEMBL1141720, “A study of the structure-activity relationship of GABA(A)-benzodiazepine receptor bivalent ligands by conformational analysis with low temperature NMR and X-ray analysis” (Bioorg Med Chem, 2008).
Each block holds one compound with its values, some of them ahead of it.

Columns and labels:
Format in all cases: cell-based
[1] = target: GABA A receptor alpha-4/beta-3/gamma-2 (Homo sapiens, UniProt P18507+P28472+P48169); assay: Displacement of [3H]flunitrazepam from human recombinant GABAA alpha-4-beta-3-gamma-2 receptor expressed in HEK293 cells
In short: (§1)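 Membranes from the receptor-expressing cells were harvested in hypotonic 50 mM Tris-acetate, pH 7.4 at 4°C. They were incubated with [3H]flunitrazepam in 0.5 mL for 1 h at 4°C. Nonspecific binding was taken with 100 μM diazepam. Reactions were filtered onto 0.3% polyethyleneimine-treated GF/C filters, washed three times with ice-cold buffer, and counted by liquid scintillation. Protein was measured by Bio-Rad assay against a BSA standard.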

[2] = target: T1, GABA-A receptor; alpha-1/beta-3/gamma-2 (Homo sapiens, UniProt P14867+P18507+P28472); assay: Displacement of [3H]flunitrazepam from human recombinant GABAA alpha-1-beta-3-gamma-2 receptor expressed in HEK293 cells; in short: as §1
T1 sequence (P14867 whole entry): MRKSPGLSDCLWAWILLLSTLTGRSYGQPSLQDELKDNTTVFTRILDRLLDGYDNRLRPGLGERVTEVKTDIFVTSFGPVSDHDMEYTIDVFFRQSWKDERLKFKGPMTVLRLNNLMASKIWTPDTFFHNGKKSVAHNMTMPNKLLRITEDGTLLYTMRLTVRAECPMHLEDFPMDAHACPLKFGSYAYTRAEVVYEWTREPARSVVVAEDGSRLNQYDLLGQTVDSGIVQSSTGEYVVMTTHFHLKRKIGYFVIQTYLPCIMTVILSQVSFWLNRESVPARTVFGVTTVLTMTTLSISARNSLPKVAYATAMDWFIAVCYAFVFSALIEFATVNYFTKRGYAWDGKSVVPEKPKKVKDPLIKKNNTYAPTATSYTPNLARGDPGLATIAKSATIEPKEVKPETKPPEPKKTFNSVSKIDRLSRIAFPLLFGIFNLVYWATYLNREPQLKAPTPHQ
T1 sequence (P18507 whole entry): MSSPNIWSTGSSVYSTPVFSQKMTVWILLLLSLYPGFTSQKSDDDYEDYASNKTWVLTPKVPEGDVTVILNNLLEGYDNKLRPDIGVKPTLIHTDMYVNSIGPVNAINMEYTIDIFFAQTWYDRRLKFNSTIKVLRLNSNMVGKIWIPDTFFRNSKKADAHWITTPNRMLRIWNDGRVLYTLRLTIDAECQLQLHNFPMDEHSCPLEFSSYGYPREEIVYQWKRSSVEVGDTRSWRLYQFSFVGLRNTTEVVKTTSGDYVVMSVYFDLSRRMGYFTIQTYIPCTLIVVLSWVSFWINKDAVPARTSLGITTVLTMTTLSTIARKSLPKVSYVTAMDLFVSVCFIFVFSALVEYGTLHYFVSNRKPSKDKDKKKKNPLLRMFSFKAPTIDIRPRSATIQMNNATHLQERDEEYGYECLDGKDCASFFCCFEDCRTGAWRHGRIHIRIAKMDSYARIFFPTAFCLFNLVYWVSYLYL
T1 sequence (P28472 whole entry): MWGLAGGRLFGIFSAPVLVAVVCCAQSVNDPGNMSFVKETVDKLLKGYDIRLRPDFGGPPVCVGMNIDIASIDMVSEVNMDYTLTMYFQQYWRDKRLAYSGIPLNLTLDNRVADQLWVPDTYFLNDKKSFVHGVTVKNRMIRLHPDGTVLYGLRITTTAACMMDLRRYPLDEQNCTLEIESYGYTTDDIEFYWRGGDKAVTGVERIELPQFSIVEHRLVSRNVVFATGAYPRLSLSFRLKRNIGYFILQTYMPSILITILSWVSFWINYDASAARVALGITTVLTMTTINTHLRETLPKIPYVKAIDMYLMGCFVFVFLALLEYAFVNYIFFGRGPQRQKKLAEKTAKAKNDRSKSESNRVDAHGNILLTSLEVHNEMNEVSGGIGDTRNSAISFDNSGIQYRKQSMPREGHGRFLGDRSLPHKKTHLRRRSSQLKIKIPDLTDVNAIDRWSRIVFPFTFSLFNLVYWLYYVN

[3] = target: T2, GABA-A receptor; alpha-2/beta-3/gamma-2 (Homo sapiens, UniProt P18507+P28472+P47869); assay: Displacement of [3H]flunitrazepam from human recombinant GABAA alpha-2-beta-3-gamma-2 receptor expressed in HEK293 cells; in short: as §1
T2 sequence (P18507 whole entry): T1 sequence (P18507 whole entry)
T2 sequence (P28472 whole entry): T1 sequence (P28472 whole entry)
T2 sequence (P47869 whole entry): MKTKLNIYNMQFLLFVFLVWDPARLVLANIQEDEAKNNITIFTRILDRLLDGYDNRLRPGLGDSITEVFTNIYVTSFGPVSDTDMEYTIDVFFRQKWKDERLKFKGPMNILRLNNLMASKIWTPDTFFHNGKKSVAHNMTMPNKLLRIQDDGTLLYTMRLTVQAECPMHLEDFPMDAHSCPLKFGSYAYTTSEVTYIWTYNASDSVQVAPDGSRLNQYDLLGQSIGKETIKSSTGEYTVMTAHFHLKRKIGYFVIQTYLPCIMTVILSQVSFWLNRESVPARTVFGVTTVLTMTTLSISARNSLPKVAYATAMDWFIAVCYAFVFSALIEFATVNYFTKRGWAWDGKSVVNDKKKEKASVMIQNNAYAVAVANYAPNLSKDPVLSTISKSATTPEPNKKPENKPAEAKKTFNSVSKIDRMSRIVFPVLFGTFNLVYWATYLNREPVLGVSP

[4] = target: T3, GABA-A receptor; alpha-5/beta-3/gamma-2 (Homo sapiens, UniProt P18507+P28472+P31644); assay: Displacement of [3H]flunitrazepam from human recombinant GABAA alpha-5-beta-3-gamma-2 receptor expressed in HEK293 cells; in short: as §1
T3 sequence (P18507 whole entry): T1 sequence (P18507 whole entry)
T3 sequence (P28472 whole entry): T1 sequence (P28472 whole entry)
T3 sequence (P31644 whole entry): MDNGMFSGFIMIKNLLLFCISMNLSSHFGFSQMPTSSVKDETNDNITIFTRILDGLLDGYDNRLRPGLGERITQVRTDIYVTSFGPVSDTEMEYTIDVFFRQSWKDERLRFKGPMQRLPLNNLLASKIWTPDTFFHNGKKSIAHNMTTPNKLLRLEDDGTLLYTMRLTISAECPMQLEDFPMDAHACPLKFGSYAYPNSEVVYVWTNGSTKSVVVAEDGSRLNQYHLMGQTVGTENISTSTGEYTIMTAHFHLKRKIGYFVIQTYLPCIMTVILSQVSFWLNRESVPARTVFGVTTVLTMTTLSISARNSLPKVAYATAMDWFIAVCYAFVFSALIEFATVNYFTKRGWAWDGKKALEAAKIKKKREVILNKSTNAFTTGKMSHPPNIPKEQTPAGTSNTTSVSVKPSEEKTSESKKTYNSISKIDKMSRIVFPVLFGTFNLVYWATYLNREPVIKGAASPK

[5] = target: GABA-A receptor; alpha-6/beta-3/gamma-2 (Homo sapiens, UniProt P18507+P28472+Q16445); assay: Displacement of [3H]flunitrazepam from human recombinant GABAA alpha-6-beta-3-gamma-2 receptor expressed in HEK293 cells; in short: as §1
[6] = target: T4, Gamma-aminobutyric acid receptor subunit alpha-3 (Homo sapiens, UniProt P18507+P28472+P34903); assay: Displacement of [3H]flunitrazepam from human recombinant GABAA alpha-3-beta-3-gamma-2 receptor expressed in HEK293 cells; in short: as §1
T4 sequence (P34903 whole entry): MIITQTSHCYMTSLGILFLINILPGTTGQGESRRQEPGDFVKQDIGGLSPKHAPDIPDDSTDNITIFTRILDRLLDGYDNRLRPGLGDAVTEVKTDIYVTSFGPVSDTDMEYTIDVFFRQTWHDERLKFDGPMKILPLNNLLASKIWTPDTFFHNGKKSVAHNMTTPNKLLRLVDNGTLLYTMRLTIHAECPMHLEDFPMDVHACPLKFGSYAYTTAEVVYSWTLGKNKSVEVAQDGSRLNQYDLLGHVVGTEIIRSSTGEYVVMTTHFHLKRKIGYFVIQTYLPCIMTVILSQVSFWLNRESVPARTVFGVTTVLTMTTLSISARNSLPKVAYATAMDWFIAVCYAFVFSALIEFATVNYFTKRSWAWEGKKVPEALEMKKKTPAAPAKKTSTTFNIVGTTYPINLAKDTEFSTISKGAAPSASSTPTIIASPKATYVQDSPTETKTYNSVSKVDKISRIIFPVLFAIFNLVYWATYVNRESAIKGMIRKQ

Chain of GABA-A receptor; alpha-6/beta-3/gamma-2 (Q16445 whole entry, one chain of several): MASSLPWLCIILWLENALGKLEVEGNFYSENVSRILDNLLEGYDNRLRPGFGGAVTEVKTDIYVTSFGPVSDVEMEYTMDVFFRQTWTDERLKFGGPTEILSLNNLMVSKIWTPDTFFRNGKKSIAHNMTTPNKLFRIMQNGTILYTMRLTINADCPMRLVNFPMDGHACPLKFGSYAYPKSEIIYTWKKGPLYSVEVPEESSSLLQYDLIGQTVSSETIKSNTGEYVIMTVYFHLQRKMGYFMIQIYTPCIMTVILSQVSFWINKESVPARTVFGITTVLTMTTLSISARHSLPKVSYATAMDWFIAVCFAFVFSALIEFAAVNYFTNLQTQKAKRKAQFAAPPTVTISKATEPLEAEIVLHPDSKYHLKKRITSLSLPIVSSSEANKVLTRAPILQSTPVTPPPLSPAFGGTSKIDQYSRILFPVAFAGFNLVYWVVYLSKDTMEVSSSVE
Chain of GABA A receptor alpha-4/beta-3/gamma-2 (P48169 whole entry, one chain of several): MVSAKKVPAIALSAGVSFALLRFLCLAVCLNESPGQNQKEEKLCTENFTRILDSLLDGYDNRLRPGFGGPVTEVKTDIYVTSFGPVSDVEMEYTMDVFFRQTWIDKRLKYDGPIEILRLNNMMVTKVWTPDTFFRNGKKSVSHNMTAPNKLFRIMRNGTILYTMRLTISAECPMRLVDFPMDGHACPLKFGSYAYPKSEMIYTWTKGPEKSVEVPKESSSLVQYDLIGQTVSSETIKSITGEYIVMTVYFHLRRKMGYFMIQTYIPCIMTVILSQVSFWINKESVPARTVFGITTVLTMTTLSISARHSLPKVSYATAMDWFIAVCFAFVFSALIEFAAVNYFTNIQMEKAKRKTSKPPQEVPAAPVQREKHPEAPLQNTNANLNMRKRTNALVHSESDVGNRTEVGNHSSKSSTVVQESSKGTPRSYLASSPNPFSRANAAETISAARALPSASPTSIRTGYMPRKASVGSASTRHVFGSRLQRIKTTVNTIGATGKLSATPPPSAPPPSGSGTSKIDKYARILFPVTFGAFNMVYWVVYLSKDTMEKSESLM

SMILES: C#Cc1ccc2c(c1)C(=O)N(C)Cc1c(C(=O)OCC)ncn1-2
- Ki [1]: 5.3 nM

SMILES: CCc1ccc2c(c1)C(=O)N(C)Cc1c(C(=O)OCCCOC(=O)c3ncn4c3CN(C)C(=O)c3cc(CC)ccc3-4)ncn1-2
- Ki [2]: 1850 nM
- Ki [3]: 4700 nM
- Ki [4]: 101 nM
- Ki [5]: 5000 nM
- Ki [6]: 8550 nM

SMILES: C#Cc1ccc2c(c1)C(=O)N(C)Cc1c(C(=O)OCCCCCOC(=O)c3ncn4c3CN(C)C(=O)c3cc(C#C)ccc3-4)ncn1-2
- Ki [2]: 231 nM
- Ki [3]: 661 nM
- Ki [4]: 5.4 nM
- Ki [5]: 54.2 nM
- Ki [6]: 2670 nM

- Ki [2]: 460 nM
- Ki [3]: 5000 nM
- Ki [4]: 5000 nM
- Ki [5]: 5000 nM
SMILES: C#Cc1ccc2c(c1)C(c1ccccc1)=NCc1c(C(=O)OCCOCCOC(=O)c3ncn4c3CN=C(c3ccccc3)c3cc(C#C)ccc3-4)ncn1-2

SMILES: C#Cc1ccc2c(c1)C(=O)N(C)Cc1c(C(=O)OCOCOC(=O)c3ncn4c3CN(C)C(=O)c3cc(C#C)ccc3-4)ncn1-2
- Ki [2]: 3800 nM
- Ki [3]: 2690 nM
- Ki [4]: 76.1 nM
- Ki [6]: 1860 nM

SMILES: C#Cc1ccc2c(c1)C(c1ccccc1)=NCc1c(C(=O)OCCCOC(=O)c3ncn4c3CN=C(c3ccccc3)c3cc(C#C)ccc3-4)ncn1-2
- Ki [2]: 236 nM
- Ki [3]: 7.4 nM
- Ki [4]: 194 nM
- Ki [5]: > 5000 nM
- Ki [6]: 272 nM
- Ki [1]: > 5000 nM
